The values below come from ChEMBL document CHEMBL1149260, “Synthesis of tropeines and allosteric modulation of ionotropic glycine receptors” (J Med Chem, 2004).

In test [1] the target is T1, Serotonin 3 (5-HT3) receptor (Rattus norvegicus, UniProt P35563+Q9JJ16).
T1 sequence (P35563 whole entry): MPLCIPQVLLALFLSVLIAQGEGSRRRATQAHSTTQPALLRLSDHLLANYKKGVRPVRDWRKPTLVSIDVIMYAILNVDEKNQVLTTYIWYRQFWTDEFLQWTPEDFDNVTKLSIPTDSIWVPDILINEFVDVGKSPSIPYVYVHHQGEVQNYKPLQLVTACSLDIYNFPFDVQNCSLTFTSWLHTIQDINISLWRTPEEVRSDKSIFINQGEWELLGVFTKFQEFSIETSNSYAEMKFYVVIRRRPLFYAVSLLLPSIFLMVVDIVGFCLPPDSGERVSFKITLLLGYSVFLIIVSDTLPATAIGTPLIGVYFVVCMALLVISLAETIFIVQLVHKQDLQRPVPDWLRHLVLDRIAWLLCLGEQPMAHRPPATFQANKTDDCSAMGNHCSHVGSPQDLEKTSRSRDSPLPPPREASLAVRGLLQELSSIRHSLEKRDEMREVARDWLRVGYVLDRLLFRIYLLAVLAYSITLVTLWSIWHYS
T1 sequence (Q9JJ16 whole entry): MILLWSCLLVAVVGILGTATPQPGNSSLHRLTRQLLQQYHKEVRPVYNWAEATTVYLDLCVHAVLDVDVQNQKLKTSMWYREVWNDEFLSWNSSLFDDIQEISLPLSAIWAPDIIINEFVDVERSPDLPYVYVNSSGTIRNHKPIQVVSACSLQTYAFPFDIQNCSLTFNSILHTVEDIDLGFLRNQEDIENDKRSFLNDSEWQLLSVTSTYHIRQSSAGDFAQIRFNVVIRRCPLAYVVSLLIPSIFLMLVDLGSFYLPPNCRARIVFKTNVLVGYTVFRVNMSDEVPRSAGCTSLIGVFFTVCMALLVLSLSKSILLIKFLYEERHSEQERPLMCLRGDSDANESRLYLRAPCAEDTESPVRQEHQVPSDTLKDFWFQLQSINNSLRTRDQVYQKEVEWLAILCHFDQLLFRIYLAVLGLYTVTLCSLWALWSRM
Nature of the test: Displacement of [3H]granisetron from 5HT3 receptor in Wistar rat cerebral cortex synaptosomal membranes. Type of test: cell membranes, Membrane. An outline of the steps:
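Male Wistar rat cerebral cortex plus hippocampus synaptosomal membranes, in 10 mM HEPES with 140 mM NaCl (pH 7.5). Incubated with 0.3 nM [3H]granisetron and varied tropeine concentrations for 2.5 h on ice. Nonspecific binding defined with 10 µM granisetron. Duplicate aliquots filtered on PEI-presoaked GF/B filters. Displacement curves fitted with variable slopes; 3-6 experiments.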
In general terms: Displacement assays read how much labelled ligand stays bound in the presence of the test substance.

The target in test [2] is Serotonin 3 (5-HT3) receptor (Rattus norvegicus) (UniProt P35563+Q9JJ16). The experiment in a line: Selectivity for glycine receptor measured as KA over 5HT3 receptor measured as IC50 in Wistar rat synaptosomal membranes. The class given is cell membranes.
For test [3], the species on record is Rattus norvegicus. The experiment in a line: Displacement of [3H]strychnine from glycine receptor in Wistar rat spinal cord synaptosomal membranes. The class given is cell membranes. To be noted: Membrane.

Consider `CCc1ccc(C(=O)O[C@@H]2C[C@H]3CC[C@@H](C2)N3C)cc1`, for which, in test [1], the IC50 is 182 nM. In test [2], the Selectivity ratio stood at 0.04. The -Log KA in test [3] came out at 5.34.
The matching figures for `O=C(O[C@@H]1C[C@H]2CC[C@@H](C1)N2)c1cccc(Cl)c1`: 692 nM, 33.7 and 7.65.
Turning to `CN1[C@@H]2CC[C@H]1C[C@H](OC(=O)c1ccccc1)C2` (stereo in doubt; 2a) [listing 1 of 2 here], the Selectivity ratio in test [2] is 0.78. In addition, the -Log KA in test [3] came out at 6.39.
For `CN1[C@@H]2CC[C@H]1C[C@H](OC(=O)c1ccc([N+](=O)[O-])cc1)C2`, the IC50 in test [1] is 1050 nM. The Selectivity ratio in test [2] is 0.2. Further, the -Log KA in test [3] worked out at 5.29.
For the molecule `CN1[C@@H]2CC[C@H]1C[C@H](OC(=O)c1ccccc1)C2` (stereo in doubt; 2a) [listing 2 of 2 here], in test [1], the concentration for half-maximal inhibition (IC50) was 299 nM.
For the molecule `O=C(O[C@H]1C[C@H]2CC[C@@H](C1)N2)c1ccccc1` (stereo in doubt; 4a) [listing 1 of 2 here], the Selectivity ratio in test [2] amounted to 161. Further, the -Log KA in test [3] turned out to be 7.98.
Consider `CN1[C@@H]2CC[C@H]1C[C@H](OC(=O)c1ccc(C(C)(C)C)cc1)C2`, for which the -Log KA in test [3] was determined as 4.53.
`COc1cc(C(=O)O[C@@H]2C[C@H]3CC[C@@H](C2)N3C)cc(OC)c1OC` showed an IC50 in test [1] of 231 nM. In addition, in test [2], the Selectivity ratio is 0.23. In test [3], this molecule displayed a -Log KA of 5.97.
`CN1[C@@H]2CC[C@H]1C[C@H](NC(=O)c1ccccc1)C2` yielded a -Log KA in test [3] of 4.8.
With `CN1[C@@H]2CC[C@H]1C[C@@H](OC(=O)c1cc(Cl)cc3c1OC(C)(C)C3)C2`, the half-maximal inhibitory concentration (IC50) in test [1] was 7.18 nM. Besides, the Selectivity ratio in test [2] worked out at 0.03. In test [3], the -Log KA came to 6.63.
In test [1], `COc1cccc(C(=O)O[C@@H]2C[C@H]3CC[C@@H](C2)N3C)c1` had an IC50 of 71 nM. Moreover, the Selectivity ratio in test [2] turned out to be 0.87. In test [3], this molecule yielded a -Log KA of 7.08.
For the molecule `CN1[C@@H]2CC[C@H]1C[C@H](OC(=O)c1cccc([N+](=O)[O-])c1)C2`, in test [3], the -Log KA turned out to be 5.84.
On to `CN1[C@@H]2CC[C@H]1C[C@@H](OC(=O)c1cc(Cl)cc(Cl)c1)C2`, for which, in test [3], the -Log KA was 5.99.
For the molecule `CN1[C@@H]2CC[C@H]1C[C@H](OC(=O)c1ccccc1)C2` (stereo in doubt; 7) [listing 1 of 2 here], the 50% inhibitory concentration (IC50) in test [1] is 499 nM.
The molecule `Nc1cccc(C(=O)O[C@@H]2C[C@H]3CC[C@@H](C2)N3)c1` gave an IC50 in test [1] of 577 nM. For the same molecule, in test [2], the Selectivity ratio was found to be 10.3. In test [3], this molecule came in with a -Log KA of 7.23.
Molecule `CCN1[C@@H]2CC[C@H]1C[C@@H](OC(=O)c1ccccc1)C2` gave an IC50 in test [1] of 716 nM. The Selectivity ratio in test [2] amounted to 0.98. In addition, the -Log KA in test [3] was 6.14.
Take `CN1[C@@H]2CC[C@H]1C[C@@H](NC(=O)c1cc(Cl)cc3c1OC(C)(C)C3)C2`: the -Log KA in test [3] turned out to be 6.57.
Turning to `CN1[C@@H]2CC[C@H]1C[C@H](OC(=O)c1ccccc1)C2` (stereo in doubt; 7) [listing 2 of 2 here], the Selectivity ratio in test [2] amounted to 0.3. For the same molecule, the -Log KA in test [3] is 5.77.
The matching figures for `O=C(O[C@H]1C[C@H]2CC[C@@H](C1)N2)c1ccccc1` (stereo in doubt; 8) [listing 1 of 2 here]: 0.98 and 5.96.
In test [1], `CC1(C)Cc2cc(Cl)cc(C(=O)O[C@H]3C[C@H]4CC[C@@H](C3)N4)c2O1` had a half-maximal inhibitory concentration (IC50) of 56.2 nM. In addition, the Selectivity ratio in test [2] is 3.37. In test [3], the -Log KA is 7.74.
For `O=C(O[C@H]1C[C@H]2CC[C@@H](C1)N2)c1ccccc1` (stereo in doubt; 4a) [listing 2 of 2 here], the IC50 in test [1] is 1560 nM.
As to `COc1cccc(C(=O)O[C@@H]2C[C@H]3CC[C@@H](C2)N3)c1`, the half-maximal inhibitory concentration (IC50) in test [1] was 262 nM. The Selectivity ratio in test [2] was 33.5. Moreover, in test [3], the -Log KA was found to be 8.11.
The matching figures for `CN1[C@@H]2CC[C@H]1C[C@H](OC(=O)c1cccc(Cl)c1)C2`: 67.9 nM, 0.15 and 6.31.
In test [1], `O=C(O[C@H]1C[C@H]2CC[C@@H](C1)N2)c1ccccc1` (stereo in doubt; 8) [listing 2 of 2 here] had a concentration for half-maximal inhibition (IC50) of 1000 nM.

One may read the IC50 as the concentration that gives 50% inhibition. Low readings indicate inhibition by little substance, high ones a need for much substance.
